Experiment [1] addresses T1, Prostaglandin E synthase (Homo sapiens, UniProt O14684).
T1 sequence (O14684 whole entry): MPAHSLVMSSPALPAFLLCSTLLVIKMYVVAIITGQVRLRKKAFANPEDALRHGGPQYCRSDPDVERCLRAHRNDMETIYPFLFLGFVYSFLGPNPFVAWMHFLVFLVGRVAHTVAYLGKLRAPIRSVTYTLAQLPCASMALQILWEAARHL
The experiment can be described thus: Inhibition of PGES-1 in human whole blood assessed as LPS-induced PGE2 formation incubated for 15 mins prior to LPS addition measured after 24 hrs by EIA. In short, it runs like this: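 Fresh heparinized blood came from healthy volunteers free of NSAIDs for at least 14 days. It was preincubated 15 min at 37 °C with compound or DMSO vehicle. LPS (final 100 μg/mL) was then added for 24 h at 37 °C. Plasma was obtained by centrifugation at 4 °C, and PGE2 was read by EIA.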

Experiment [2] addresses T2, Polyunsaturated fatty acid 5-lipoxygenase (Homo sapiens) (UniProt P09917).
T2 sequence (whole entry): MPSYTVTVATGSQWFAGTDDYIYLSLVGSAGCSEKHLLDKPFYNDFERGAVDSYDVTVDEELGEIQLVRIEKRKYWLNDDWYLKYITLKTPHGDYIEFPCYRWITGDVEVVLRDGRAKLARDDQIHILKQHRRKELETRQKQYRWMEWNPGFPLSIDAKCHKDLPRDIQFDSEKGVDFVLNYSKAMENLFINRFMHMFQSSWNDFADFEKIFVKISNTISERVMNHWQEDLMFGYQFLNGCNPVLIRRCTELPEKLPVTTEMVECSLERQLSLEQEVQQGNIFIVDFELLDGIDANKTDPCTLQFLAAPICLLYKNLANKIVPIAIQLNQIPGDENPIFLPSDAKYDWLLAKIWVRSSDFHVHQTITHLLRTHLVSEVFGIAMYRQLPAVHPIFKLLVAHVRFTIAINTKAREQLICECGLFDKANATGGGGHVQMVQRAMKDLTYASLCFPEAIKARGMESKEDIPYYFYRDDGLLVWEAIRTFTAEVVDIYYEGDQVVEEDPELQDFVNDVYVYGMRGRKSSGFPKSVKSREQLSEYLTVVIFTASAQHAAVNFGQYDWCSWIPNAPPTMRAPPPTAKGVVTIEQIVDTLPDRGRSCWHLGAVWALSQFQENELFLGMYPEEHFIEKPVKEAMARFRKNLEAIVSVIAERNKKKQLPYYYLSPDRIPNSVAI
The experiment can be described thus: Inhibition of 5-LOX-mediated LTB4 formation in human whole blood at 10 uM incubated for 20 mins prior to substrate addition measured after 0.5 hrs by EIA in presence of calcium ionophore A23187. In short, it runs like this: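 Human whole blood was stimulated with calcium ionophore A23187 (final 20 μg/mL) for 0.5 h at 37 °C to induce LTB4 formation. Compounds were tested at 10 μM.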

Experiment [3] has as its target T1, Prostaglandin E synthase. The experiment can be described thus: Inhibition of full-length microsomal PGES-1 (unknown origin) expressed in Escherichia coli Rosetta(DE3) using PGH2 as substrate assessed as inhibition of PGH2 conversion to PGE2 incubated 15 mins prior to substrate addition measured after 1 min by EIA. In short, it runs like this:
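Reactions used 2.5 mM cofactor and 17 μM PGH2 for 1 min at 4 °C, then were stopped, and PGE2 was quantified by EIA. IC50 came from dose-response curves. Mean ± SEM, n = 3.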

Experiment [4] deals with Prostaglandin G/H synthase 1 (COX-1). The experiment can be described thus: Inhibition of COX-1 (unknown origin)-mediated TMPD oxidation using PGG2 as substrate at 100 uM incubated 15 mins prior to substrate addition measured after 36 secs by spectrophotometric analysis. The conditions noted are these: Homo sapiens.
For experiment [5], the target named is T2, Polyunsaturated fatty acid 5-lipoxygenase (Homo sapiens). As to the kind of experiment: Inhibition of 5-LOX (unknown origin) at 10 uM by human whole blood LTB4 assay.
Experiment [6] relates to Prostaglandin G/H synthase 2 (COX-2). As to the kind of experiment: Inhibition of COX-2 (unknown origin)-mediated TMPD oxidation using PGG2 as substrate at 100 uM incubated 15 mins prior to substrate addition measured after 36 secs by spectrophotometric analysis. The following applies: Homo sapiens.

In general, IC50 refers to the point on the concentration scale where inhibition reaches its midpoint. For orientation: inhibition means the drop in the measured response relative to a control, in per cent. As to `Clc1ccc(/C=C/c2cc(-c3ccc(-c4ccccc4)cc3)nc3ccc4ccccc4c23)cc1`, the figures for the IC50 at Prostaglandin E synthase [1] and on Prostaglandin E synthase [3] were 8.5 µM and 0.0065 µM, respectively. The inhibition in experiment [2] is < 1%; in experiment [4], < 1%; in experiment [5], 10%; in experiment [6], 1.8%.

On to `Cc1ccc([N+](=O)[O-])cc1NC(=O)CSc1nnc(CNc2c(C)cccc2C)n1C`, for which the IC50 was 0.7 µM on Prostaglandin E synthase [1] and 0.0093 µM on Prostaglandin E synthase [3]. Moreover, the inhibition in experiment [2] is < 1%; in experiment [4], < 1%; in experiment [5], 8%; in experiment [6], < 1%.

For `Cc1cc(C)c2oc(-c3ccc(C)c(NC(=O)c4cccc([N+](=O)[O-])c4)c3)nc2c1`, the IC50 at Prostaglandin E synthase [1] is 6.2 µM; on Prostaglandin E synthase [3], 0.0046 µM. Also, the values for the inhibition in experiment [2] and in experiment [5] were < 1% and 30%, respectively.

For `C=CCSc1nnc2c(n1)OC(c1ccc(-c3cccc([N+](=O)[O-])c3)o1)Nc1ccccc1-2` (stereo not given), the IC50 on Prostaglandin E synthase [1] was > 200 µM; at Prostaglandin E synthase [3], 1.6 µM.

`Cc1ccc(C(=O)O)cc1-c1ccc(/C=C2\SC(=O)N(CC(=O)Nc3ccccc3)C2=O)o1`: the IC50 at Prostaglandin E synthase [1] worked out at 160 µM; on Prostaglandin E synthase [3], 1.2 µM.

For the compound `CC1=NN(c2ccc(Cl)c(Cl)c2)C(=O)/C1=C/c1cc(Br)ccc1OCC(=O)O`, the values for the IC50 on Prostaglandin E synthase [1] and at Prostaglandin E synthase [3] were 18.5 µM and 0.17 µM, respectively.

Regarding `Cn1c(=O)c(/C(=N/Nc2ccc([N+](=O)[O-])cc2[N+](=O)[O-])c2nnn[nH]2)c(O)c2ccccc21`, the IC50 at Prostaglandin E synthase [1] was > 200 µM; at Prostaglandin E synthase [3], 1.7 µM.

With `COc1cc(NC(=O)c2nn3c(C(F)(F)F)cc(-c4ccc(Br)cc4)nc3c2Cl)cc([N+](=O)[O-])c1`, the IC50 at Prostaglandin E synthase [1] came to 8.5 µM; on Prostaglandin E synthase [3], 0.0097 µM. For the same compound, the inhibition in experiment [2] is < 1%; in experiment [4], < 1%; in experiment [5], 39%; in experiment [6], -2.2%.

For `O=C(N/N=C/c1ccc([N+](=O)[O-])cc1)c1cc(OCc2ccccc2)c(OCc2ccccc2)c(OCc2ccccc2)c1`, the figures for the IC50 at Prostaglandin E synthase [1] and on Prostaglandin E synthase [3] were 200 µM and 0.1 µM, respectively.

On to `Cc1ccc2[nH]c3c(c2c1)CCC/C3=N\N=C1/CCCc2c1[nH]c1ccc(C)cc21`, for which the IC50 at Prostaglandin E synthase [1] was > 200 µM; on Prostaglandin E synthase [3], 5 µM.

For the compound `C/C(=N\NC(=O)c1ccc([N+](=O)[O-])c(C)c1)c1cccc(NC(=O)COc2ccc(Cl)cc2Cl)c1`, the values for the IC50 at Prostaglandin E synthase [1] and at Prostaglandin E synthase [3] were 66 µM and 0.057 µM, respectively.

Turning to `Cc1nc2sc3c(c2c(=O)n1/N=C/c1cc([N+](=O)[O-])cc([N+](=O)[O-])c1O)CCCC3`, the IC50 came out at 130 µM on Prostaglandin E synthase [1] and 1.8 µM at Prostaglandin E synthase [3].

For the compound `CCn1c2ccccc2c2cc(-c3cc(C(=O)O)c4c(ccc5ccccc54)n3)ccc21`, the IC50 was > 200 µM at Prostaglandin E synthase [1] and 0.1 µM on Prostaglandin E synthase [3].

Consider `COc1cc(-c2cc(C(=O)O)c3c(ccc4ccccc43)n2)ccc1OCCCC#N`, for which the IC50 at Prostaglandin E synthase [1] is 4.4 µM; at Prostaglandin E synthase [3] it was 0.0011 µM. Further, the inhibition is < 1% in experiment [2], 4.1% in experiment [4], < 1% in experiment [5] and 1% in experiment [6].

Consider `COc1ccc(CN2C(=O)/C(=C/c3ccc(OCc4ccc([N+](=O)[O-])cc4)c(Br)c3)S/C2=N\c2ccccc2)cc1`, for which the IC50 was found to be 120 µM at Prostaglandin E synthase [1] and 0.038 µM on Prostaglandin E synthase [3].

Regarding `O=C(COC(=O)c1ccc2c(c1)C(=O)N(c1ccc(Oc3ccccc3)cc1)C2=O)c1ccc(Br)cc1`, the IC50 on Prostaglandin E synthase [1] was 200 µM; at Prostaglandin E synthase [3], 1.7 µM.

As for `CC(c1ccccc1)N1C(=O)c2ccc(C(=O)Nc3cc(Cl)ccc3C(=O)O)cc2C1=O` (stereo not given), the concentration for half-maximal inhibition (IC50) at Prostaglandin E synthase [1] came to 1.4 µM; on Prostaglandin E synthase [3], 0.002 µM. Besides, the inhibition in experiment [2] and in experiment [5] was < 1% each time.

In the case of `Cc1ccc(Cl)c(NC(=O)CSc2nnc(CNc3c(C)cccc3C)n2C)c1`, the IC50 at Prostaglandin E synthase [3] stood at 0.2 µM.

For the origin of these results see ChEMBL document CHEMBL2331332 (J Med Chem, 2013).
